From ChEMBL document CHEMBL2390870, “Coumarin chalcone fibrates: a new structural class of lipid lowering agents” (2013)
Activity calls are given as the source filed them. The rule behind the calls is not given here.

What was measured:
Rattus norvegicus [1] = assay: Antihyperlipidemic activity in triton WR-1339-induced Charles-Foster rat assessed as increase in post heparin lipolytic activity at 100 mg/kg, po after 18 hrs by spectrophotometric analysis relative to control; format: functional
In short: (§1)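 Triton WR-1339 400 mg/kg i.p. in male Charles Foster rats (six per group), with test agent in 0.2% gum acacia given orally at the same time. Post-heparin plasma lipolytic activity read after 18 h as nmol free fatty acids formed/h/ml plasma; percent change; mean ± SD; t-test.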

Rattus norvegicus [2] = assay: Antihyperlipidemic activity in triton WR-1339-induced Charles-Foster rat assessed as decrease in plasma total cholesterol level at 100 mg/kg, po after 18 hrs relative to control; format: functional; design: scale not given: the % may be the effect or the level left
In short: (§2)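 Male adult Charles Foster rats (200–225 g), six per group; hyperlipidemia induced by triton WR-1339 400 mg/kg i.p.; test agent macerated with 0.2% w/v gum acacia in water and given orally at the same time, with diet withdrawn; vehicle to controls. After 18 h, plasma was obtained by centrifugation at 2500 g, 4 °C, 10 min and diluted 1:3 in saline. Mean ± SD; Student's t-test.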

Rattus norvegicus [3] = assay: Antihyperlipidemic activity in triton WR-1339-induced Charles-Foster rat assessed as decrease in plasma phospholipid level at 100 mg/kg, po after 18 hrs relative to control; format: functional; design: scale not given: the % may be the effect or the level left; in short: as §2
Rattus norvegicus [4] = assay: Antihyperlipidemic activity in triton WR-1339-induced Charles-Foster rat assessed as decrease in plasma triglyceride level at 100 mg/kg, po after 18 hrs relative to control; format: functional; design: scale not given: the % may be the effect or the level left; in short: as §2
Rattus norvegicus [5] = assay: Antihyperlipidemic activity in triton WR-1339-induced Charles-Foster rat assessed as decrease in plasma LDL level at 100 mg/kg, po after 18 hrs; format: functional, organism-based; design: dose 100 mg/kg; in short: as §2
Rattus norvegicus [6] = assay: Antihyperlipidemic activity in triton WR-1339-induced Charles-Foster rat assessed as increase in post heparin lipolytic activity at 50 mg/kg, po after 18 hrs by spectrophotometric analysis relative to control; format: functional; in short: as §1
Rattus norvegicus [7] = assay: Antihyperlipidemic activity in triton WR-1339-induced Charles-Foster rat assessed as decrease in plasma triglyceride level at 50 mg/kg, po after 18 hrs relative to control; format: functional; design: scale not given: the % may be the effect or the level left; in short: as §2
Rattus norvegicus [8] = assay: Antihyperlipidemic activity in triton WR-1339-induced Charles-Foster rat assessed as increase in plasma HDL level at 100 mg/kg, po after 18 hrs; format: functional, organism-based; design: dose 100 mg/kg; in short: as §2
Rattus norvegicus [9] = assay: Antihyperlipidemic activity in triton WR-1339-induced Charles-Foster rat assessed as decrease in plasma total cholesterol level at 200 mg/kg, po after 18 hrs relative to control; format: functional; design: scale not given: the % may be the effect or the level left; in short: as §2
Rattus norvegicus [10] = assay: Antihyperlipidemic activity in triton WR-1339-induced Charles-Foster rat assessed as increase in liver lipoprotein lipase activity at 100 mg/kg, po after 18 hrs; format: functional, organism-based; design: dose 100 mg/kg
Rattus norvegicus [11] = assay: Antihyperlipidemic activity in triton WR-1339-induced Charles-Foster rat assessed as decrease in plasma triglyceride level at 200 mg/kg, po after 18 hrs relative to control; format: functional; design: scale not given: the % may be the effect or the level left; in short: as §2
Rattus norvegicus [12] = assay: Antihyperlipidemic activity in triton WR-1339-induced Charles-Foster rat assessed as decrease in plasma total cholesterol level at 50 mg/kg, po after 18 hrs relative to control; format: functional; design: scale not given: the % may be the effect or the level left; in short: as §2
Rattus norvegicus [13] = assay: Antihyperlipidemic activity in triton WR-1339-induced Charles-Foster rat assessed as decrease in plasma phospholipid level at 200 mg/kg, po after 18 hrs relative to control; format: functional; design: scale not given: the % may be the effect or the level left; in short: as §2
Rattus norvegicus [14] = assay: Antihyperlipidemic activity in triton WR-1339-induced Charles-Foster rat assessed as decrease in plasma VLDL level at 100 mg/kg, po after 18 hrs; format: functional, organism-based; design: dose 100 mg/kg; in short: as §2
Rattus norvegicus [15] = assay: Antihyperlipidemic activity in triton WR-1339-induced Charles-Foster rat assessed as increase in post heparin lipolytic activity at 200 mg/kg, po after 18 hrs by spectrophotometric analysis relative to control; format: functional; in short: as §1
Rattus norvegicus [16] = assay: Antihyperlipidemic activity in triton WR-1339-induced Charles-Foster rat assessed as decrease in plasma phospholipid level at 50 mg/kg, po after 18 hrs relative to control; format: functional; design: scale not given: the % may be the effect or the level left; in short: as §2

SMILES	Activity (Rattus norvegicus [1]) [%]	Activity (Rattus norvegicus [2]) [%]	Activity (Rattus norvegicus [3]) [%]	Activity (Rattus norvegicus [4]) [%]	also measured
CCC(C)c1cc(/C=C/C(=O)c2ccc(OC(C)(C)C(=O)O)cc2)cc2cc(C(=O)O)c(=O)oc12 (stereo unspecified)	4	8	8	9	
CCOC(=O)c1cc2cc(/C=C/C(=O)c3ccc(OC(CC)C(=O)OCC)cc3)cc(C)c2oc1=O (stereo unspecified)	10	14	15	14	
CCOC(=O)COc1ccc(C(=O)/C=C/c2cc(C)c3oc(=O)c(C(=O)OCC)cc3c2)cc1	2	6	8	8	
CCOC(=O)c1cc2cc(/C=C/C(=O)c3ccc(OC(C)C(=O)OCC)cc3)cc(C)c2oc1=O (stereo unspecified)	6	10	12	11	
CCOC(=O)C(C)Oc1ccc(C(=O)/C=C/c2cc(C)c(O)c(C=O)c2)cc1 (stereo unspecified)	6	12	13	11	
CCC(C)c1cc(/C=C/C(=O)c2ccc(OCC(=O)O)cc2)cc2cc(C(=O)O)c(=O)oc12 (stereo unspecified)	3	8	9	9	
CCOC(=O)COc1ccc(C(=O)/C=C/c2cc(C(C)C)c3oc(=O)c(C(=O)OCC)cc3c2)cc1	15	21	20	22	
CCOC(=O)c1cc2cc(/C=C/C(=O)c3ccc(OC(C)C(=O)OCC)cc3)cc(C(C)CC)c2oc1=O (stereo unspecified)	5	10	9	9	
CCOC(=O)COc1ccc(C(=O)/C=C/c2cc(C(C)CC)c3oc(=O)c(C(=O)OCC)cc3c2)cc1 (stereo unspecified)	8	11	12	11	
CCOC(=O)CCCOc1ccc(C(=O)/C=C/c2cc(C(C)CC)c3oc(=O)c(C(=O)OCC)cc3c2)cc1 (stereo unspecified)	7	13	12	12	
CCOC(=O)COc1ccc(C(=O)/C=C/c2cc(C(C)(C)C)c3oc(=O)c(C(=O)OCC)cc3c2)cc1	5	13	11	11	
CCOC(=O)CCCOc1ccc(C(=O)/C=C/c2cc(C(C)(C)C)c3oc(=O)c(C(=O)OCC)cc3c2)cc1	5	12	11	11	
CCOC(=O)c1cc2cc(/C=C/C(=O)c3ccc(OC(C)(C)C(=O)OCC)cc3)cc(C)c2oc1=O	5	10	10	8	
Cc1cc(/C=C/C(=O)c2ccc(OC(C)C(=O)O)cc2)cc2cc(C(=O)O)c(=O)oc12 (stereo unspecified)	17	26	24	25	Activity (Rattus norvegicus [5]): Active; Activity (Rattus norvegicus [6]): 12%; Activity (Rattus norvegicus [7]): 14%; Activity (Rattus norvegicus [8]): Active; Activity (Rattus norvegicus [9]): 27%; Activity (Rattus norvegicus [10]): Active; Activity (Rattus norvegicus [11]): 26%; Activity (Rattus norvegicus [12]): 16%; Activity (Rattus norvegicus [13]): 24%; Activity (Rattus norvegicus [14]): Active; Activity (Rattus norvegicus [15]): 17%; Activity (Rattus norvegicus [16]): 15%
CCOC(=O)CCCOc1ccc(C(=O)/C=C/c2cc(C)c3oc(=O)c(C(=O)OCC)cc3c2)cc1	12	19	17	16	
CCOC(=O)C(C)Oc1ccc(C(=O)/C=C/c2cc(C=O)c(O)c(C(C)CC)c2)cc1 (stereo unspecified)	5	13	11	11	
CC(C)c1cc(/C=C/C(=O)c2ccc(OCC(=O)O)cc2)cc2cc(C(=O)O)c(=O)oc12	3	9	7	8	
Cc1ccc(C)c(OCCCC(C)(C)C(=O)O)c1 [GEMFIBROZIL]	19	32	30	33	
CCOC(=O)c1cc2cc(/C=C/C(=O)c3ccc(OC(C)(C)C(=O)OCC)cc3)cc(C(C)CC)c2oc1=O (stereo unspecified)	15	22	23	23	Activity (Rattus norvegicus [6]): 13%; Activity (Rattus norvegicus [7]): 16%; Activity (Rattus norvegicus [9]): 23%; Activity (Rattus norvegicus [11]): 25%; Activity (Rattus norvegicus [12]): 18%; Activity (Rattus norvegicus [13]): 24%; Activity (Rattus norvegicus [15]): 15%; Activity (Rattus norvegicus [16]): 16%
